Experimental data published in ChEMBL document CHEMBL4811254, “Beyond Basicity: Discovery of Nonbasic DENV-2 Protease Inhibitors with Potent Activity in Cell Culture” (J Med Chem, 2021).
Calls of active or inactive are those of the source. No rule for the calls is given here.

How the values were obtained:
[1] = biological target: Genome polyprotein (dengue virus type 2) (UniProt P29990); assay: Inhibition of NS2B-NS3 protease in DENV2proHeLa system assessed as inhibition of luciferase signal at 12.5 uM incubated for 24 hrs by luciferase reporter gene assay; assay type: cell-based; conditions: HeLa
Method in brief: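 Stable DENV2proHeLa cells seeded at 2 × 10⁴/well and dosed immediately, then incubated 24 h at 37 °C. Cells lysed 15 min at room temperature. Luciferase read with coelenterazine (2.75 μM in PBS) injection, luminescence 5 s. Triplicates; percent inhibition calculated relative to untreated control; background from cell-free wells.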

[2] = Cytotoxicity against human HeLa cells assessed as reduction in cell viability incubated for 24 hrs by CellTiter-Blue assay; assay type: cell-based
Method in brief: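 Viability by CellTiter-Blue in HeLa or Huh-7 cells exposed to compound dilutions. Plates run in parallel with the reporter assay (HeLa) or the virus titer assay (Huh-7).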

[3] = biological target: Prothrombin (Homo sapiens) (UniProt P00734); assay: Inhibition of thrombin in human plasma using Boc-Val-Pro-Arg-AMC as substrate at 25 uM preincubated with enzyme for 15 mins followed by substrate addition and measured for 15 mins by fluorimetric assay; assay type: cell-free; conditions: time 30.0 min
Trypsin (Homo sapiens) = Trypsin (Homo sapiens) (UniProt P07477+P07478+P35030); assay: Inhibition of trypsin (unknown origin) using Boc-Val-Pro-Arg-AMC as substrate at 50 uM preincubated with enzyme for 15 mins followed by substrate addition and measured for 15 mins by fluorimetric assay; assay type: protein assay; conditions: time 30.0 min
Genome polyprotein = Genome polyprotein (dengue virus type 2, UniProt P29990); assay: Inhibition of NS2B-NS3 protease in DENV2proHeLa system assessed as inhibition of luciferase signal incubated for 24 hrs by luciferase reporter gene assay; assay type: cell-based, HeLa
Method in brief: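 HeLa cells stably carrying the reporter system, 2 × 10⁴ per well, given inhibitor at seeding and held 24 h at 37 °C. Cells lysed 15 min at room temperature. Luciferase read for 5 s after injecting coelenterazine (2.75 μM in PBS). Triplicate wells per concentration; percent inhibition taken against untreated cells. EC50/EC90 from 4-parameter dose-response fit, background from cell-free wells subtracted.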

Structure (SMILES)	inhibition [1] [%]	CC50 at 24 h [2] [µM]	inhibition [3]	inhibition (Trypsin (Homo sapiens))	EC50 (Genome polyprotein) [µM]
CCCCCC(=O)N[C@H](C(=O)NCc1cccc(OC)c1)c1ccc(OCc2ccccc2)cc1	< 10	> 50	inactive	inactive	–
CCCC(O)C(=O)N[C@H](C(=O)NCc1ccc(C(N)=O)cc1)c1ccc(OCc2ccccc2)cc1 (stereo not given in full)	< 10	> 50	inactive	inactive	–
CCCCCC(=O)N[C@H](C(=O)NCCc1ccc(O)cc1)c1ccc(OCc2ccccc2)cc1	58	> 25	inactive	inactive	10
NC(=O)c1cccc(NC(=O)[C@@H](NC(=O)c2ccc(C(=O)N3CCOCC3)cc2)c2ccc(OCc3ccccc3)cc2)c1	40	> 100	inactive	inactive	15
NC(=O)c1cccc(NC(=O)[C@@H](NC(=O)C2CCN(c3ccccc3)CC2)c2ccc(OCc3ccccc3)cc2)c1	46	> 50	inactive	inactive	–
NCCCCCC(=O)N[C@H](C(=O)NCc1ccc(C(N)=O)cc1)c1ccc(OCc2ccccc2)cc1	14	> 50	inactive	inactive	–
CCCCCC(=O)N[C@H](C(=O)Nc1ccc(CO)cc1)c1ccc(OCc2ccccc2)cc1	48	> 50	inactive	inactive	18
CCCCCC(=O)N[C@H](C(=O)NCC1CCC(C(N)=O)CC1)c1ccc(OCc2ccccc2)cc1 (stereo not given in full)	29	> 50	inactive	inactive	–
NC(=O)c1ccc(CNC(=O)[C@@H](N)c2ccc(OCc3ccccc3)cc2)cc1	33	> 50	inactive	inactive	–
CCCCCC(=O)N[C@H](C(=O)NCc1ccc(NC(C)=O)cc1)c1ccc(OCc2ccccc2)cc1	55	> 100	inactive	inactive	14
NC(=O)c1cccc(NC(=O)[C@@H](NC(=O)c2ccc(Oc3ccccc3)cc2)c2ccc(Oc3ccccc3)cc2)c1	73	> 50	inactive	inactive	2.9
CCCCCC(=O)N[C@H](C(=O)Nc1ccc(CC(N)=O)cc1)c1ccc(OCc2ccccc2)cc1	47	> 50	inactive	inactive	–
NC(=O)c1cccc(NC(=O)[C@@H](NC(=O)c2cccc(C(=O)N3CCOCC3)c2)c2ccc(OCc3ccccc3)cc2)c1	35	> 100	inactive	inactive	23
CCCCCC(=O)N[C@H](C(=O)NCc1ccc(C(N)=O)cc1)c1ccc(O)cc1	< 10	> 100	inactive	inactive	–
NC(=O)c1ccc(CNC(=O)[C@@H](NC(=O)CCc2ccccc2)c2ccc(OCc3ccccc3)cc2)cc1	57	> 50	inactive	inactive	12
CCCCCC(=O)N[C@H](C(=O)NCc1ccc(C(N)=O)cc1)c1ccc(OCc2ccc(C(F)(F)F)cc2)cc1	53	> 100	inactive	inactive	9.8
CCCCCC(=O)N[C@H](C(=O)NCc1ccc(Cl)cc1)c1ccc(OCc2ccccc2)cc1	14	> 50	inactive	inactive	–
CCCCCC(=O)N[C@H](C(=O)N1CCC(C(N)=O)CC1)c1ccc(OCc2ccccc2)cc1	28	> 50	inactive	inactive	–
NC(=O)c1ccc(CNC(=O)[C@@H](NC(=O)c2cccs2)c2ccc(OCc3ccccc3)cc2)cc1	72	> 50	inactive	inactive	8.4
Cc1ccc(C)c(OCCCC(C)(C)C(=O)N[C@H](C(=O)Nc2cccc(C(N)=O)c2)c2ccc(OCc3ccccc3)cc2)c1	82	> 25	inactive	inactive	1.7
